The source made the active and inactive calls. The calls are words filed in the database; no cut-off is given here.
Legend:
[1] = target: T1, von Hippel-Lindau disease tumor suppressor/AKT (Homo sapiens) (UniProt P31751+Q9Y243+P31749+P40337); test: Protac activity at VHL/AKT in human PC-3 cells assessed as reduction in total AKT level at 1 uM after 24 hrs by Western blot analysis; type: cell-based
Summary of the method: (§1)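 PC3 cells were exposed to compound at 1 μM for 24 h, with GSK690693 as reference inhibitor. Lysates were immunoblotted for total AKT, P-AKT S473, P-PRAS40 T246 and P-S6 S240/244, with β-actin as loading control. Detection was by HRP chemiluminescence on film.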

[2] = target: T1, von Hippel-Lindau disease tumor suppressor/AKT (Homo sapiens); test: Protac activity at VHL/AKT in human PC-3 cells assessed as reduction in phosphorylated AKT level at 1 uM after 24 hrs by Western blot analysis; type: cell-based; summary of the method: as §1
[3] = target: T2, Protein cereblon/AKT (Homo sapiens) (UniProt P31751+Q9Y243+P31749+Q96SW2); test: Protac activity at CRBN/AKT in human BT-474 cells assessed as reduction in PRAS40 phosphorylation at 1 uM after 24 hrs by Western blot analysis; type: cell-based
Summary of the method: (§2)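 BT474 cells were treated 24 h with compound and lysed in IP lysis buffer (Tris pH 7.5, Triton X-100, phosphatase and protease inhibitors). Lysates were normalised by BCA and run on 4–12% Bis–Tris gels with PVDF wet transfer. Blots were probed for total AKT, P-AKT S473, P-PRAS40 T246 and P-S6 S240/244, with β-actin loading control and HRP chemiluminescence.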

[4] = target: T2, Protein cereblon/AKT (Homo sapiens); test: Protac activity at CRBN/AKT in human PC-3 cells assessed as reduction in total AKT level at 1 uM after 24 hrs by Western blot analysis; type: cell-based; summary of the method: as §1
[5] = target: T2, Protein cereblon/AKT (Homo sapiens); test: Protac activity at CRBN/AKT in human PC-3 cells assessed as reduction in phosphorylated AKT level at 1 uM after 24 hrs by Western blot analysis; type: cell-based; summary of the method: as §1
[6] = target: T2, Protein cereblon/AKT (Homo sapiens); test: Protac activity at CRBN/AKT in human PC-3 cells assessed as reduction in PRAS40 phosphorylation at 1 uM after 24 hrs by Western blot analysis; type: cell-based; summary of the method: as §1
[7] = target: T2, Protein cereblon/AKT (Homo sapiens); test: Protac activity at CRBN/AKT in human PC-3 cells assessed as reduction in S6 phosphorylation at 1 uM after 24 hrs by Western blot analysis; type: cell-based; summary of the method: as §1
[8] = tested on: BT-474; test: Antiproliferative activity against human BT-474 cells assessed as growth inhibition incubated for 5 days by IncuCyte live-cell imaging analysis; type: functional; settings: BT-474, 120 h, time 5 day
[9] = target: T1, von Hippel-Lindau disease tumor suppressor/AKT (Homo sapiens); test: Protac activity at VHL/AKT in human BT-474 cells assessed as reduction in phosphorylated AKT level at 5 to 10 uM after 24 hrs by Western blot analysis; type: cell-based; settings: dose 5-10 µM; summary of the method: as §2
[10] = target: T1, von Hippel-Lindau disease tumor suppressor/AKT (Homo sapiens); test: Protac activity at VHL/AKT in human BT-474 cells assessed as reduction in total AKT level at 5 to 10 uM after 24 hrs by Western blot analysis; type: cell-based; settings: dose 5-10 µM; summary of the method: as §2
[11] = tested on: PC-3; test: Antiproliferative activity against human PC-3 cells assessed as growth inhibition incubated for 5 days by IncuCyte live-cell imaging analysis; type: functional; settings: PC-3, 120 h, time 5 day
[12] = tested on: MDA-MB-468; test: Antiproliferative activity against human MDA-MB-468 cells assessed as growth inhibition incubated for 5 days by IncuCyte live-cell imaging analysis; type: functional; settings: MDA-MB-468, 120 h, time 5 day
[13] = tested on: Mus musculus; test: Toxicity in Swiss albino mouse assessed as tolerability at 50 mg/kg, ip measured upto 8 hrs by LC-MS/MS method; type: organism-based; settings: in vivo
[14] = mouse, in vivo, ip, 50 mg/kg, 2 h
[15] = tested on: MDA-MB-468; test: Induction of apoptosis in human MDA-MB-468 cells at 2.5 uM measured upto 120 hrs by IncuCyte live-cell automated imaging analysis; type: functional
Summary of the method: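 MDA-MB-468 cells (1–3 × 10³/well, triplicate wells) grown with compound in DMEM/10% FBS at 37 °C, 5% CO₂. DRAQ7 at 1.5 μM was added to the medium, and apoptotic red-fluorescent counts were imaged on an IncuCyte over 5 days.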

[16] = tested on: BT-474; test: Inhibition of colony formation in human BT-474 cells at 0.1 to 10 uM after 14 days by crystal violet staining based assay; type: functional, cell-based; settings: dose 0.1-10 µM, time 14.0 day
Summary of the method: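 BT474 cells were cultured 14 days with compound, and medium plus compound was replenished every 2 days. Viable cells were stained with 0.5% crystal violet and quantified.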

[17] = target: T1, von Hippel-Lindau disease tumor suppressor/AKT (Homo sapiens); test: Protac activity at VHL/AKT in human BT-474 cells assessed as reduction in total AKT level after 24 hrs by Western blot analysis; type: cell-based; settings: dose 1-10 µM; summary of the method: as §2
[18] = target: T1, von Hippel-Lindau disease tumor suppressor/AKT (Homo sapiens); test: Protac activity at VHL/AKT in human PC-3 cells assessed as reduction in S6 phosphorylation at 1 uM after 24 hrs by Western blot analysis; type: cell-based; summary of the method: as §1
[19] = target: T1, von Hippel-Lindau disease tumor suppressor/AKT (Homo sapiens); test: Protac activity at VHL/AKT in human PC-3 cells assessed as reduction in PRAS40 phosphorylation at 1 uM after 24 hrs by Western blot analysis; type: cell-based; summary of the method: as §1
[20] = in vivo; settings: Swiss albino, mouse, ip, 50 mg/kg
[21] = in vivo; settings: Swiss albino, mouse, ip, 50 mg/kg; remark: listed apart in the source

## CCn1c(-c2nonc2N)nc2c(C#CC(C)(C)O)ncc(OCCCNCCCC(=O)NCCOCCOCCOCCC(=O)N[C@H](C(=O)N3C[C@H](O)C[C@H]3C(=O)NCc3ccc(-c4scnc4C)cc3)C(C)(C)C)c21
[1]
  Activity: inactive
[2]
  Activity: inactive

## C[C@@H]1C[C@@H](O)c2ncnc(N3CCN(C(=O)[C@H](CNCCNC(=O)CCCCCCCCNc4cccc5c4C(=O)N(C4CCC(=O)NC4=O)C5=O)c4ccc(Cl)cc4)CC3)c21 (stereo partly specified)
[3]
  Activity: Active

## CCn1c(-c2nonc2N)nc2c(C#CC(C)(C)O)ncc(OCCCNCCCC(=O)NCCOCCOCCOCCOCCNc3cccc4c3C(=O)N(C3CCC(=O)NC3=O)C4=O)c21 (stereo unspecified)
[4]
  Activity: Active
[5]
  Activity: Active

## CCn1c(-c2nonc2N)nc2c(C#CC(C)(C)O)ncc(OCCCNCCCC(=O)NCCCCCCCCNc3cccc4c3C(=O)N(C3CCC(=O)NC3=O)C4=O)c21 (stereo unspecified)
[4]
  Activity: Active
[6]
  Activity: inactive
[5]
  Activity: Active
[7]
  Activity: Active

## CCn1c(-c2nonc2N)nc2c(C#CC(C)(C)O)ncc(OCCCNCCCC(=O)NCCOCCOCCOCCOCCC(=O)N[C@H](C(=O)N3C[C@H](O)C[C@H]3C(=O)NCc3ccc(-c4scnc4C)cc3)C(C)(C)C)c21
[1]
  Activity: inactive
[2]
  Activity: inactive

## C[C@@H]1C[C@@H](O)c2ncnc(N3CCN(C(=O)[C@H](CNCCC(=O)NCCCCCCCCNc4cccc5c4C(=O)N(C4CCC(=O)N(C)C4=O)C5=O)c4ccc(Cl)cc4)CC3)c21 (stereo partly specified)
[8]
  GI50: 3.3 µM

## CCn1c(-c2nonc2N)nc2c(C#CC(C)(C)O)ncc(OCCCNCCCC(=O)NCCOCCOCCOCCOCCOCCNc3cccc4c3C(=O)N(C3CCC(=O)NC3=O)C4=O)c21 (stereo unspecified)
[4]
  Activity: Active
[5]
  Activity: Active

## CCn1c(-c2nonc2N)nc2c(C#CC(C)(C)O)ncc(OCCCNCCCC(=O)NCCOCCNc3cccc4c3C(=O)N(C3CCC(=O)NC3=O)C4=O)c21 (stereo unspecified)
[4]
  Activity: Active
[5]
  Activity: Active

## CCn1c(-c2nonc2N)nc2c(C#CC(C)(C)O)ncc(OCCCNCCCC(=O)NCCOCCOCCC(=O)N[C@H](C(=O)N3C[C@H](O)C[C@H]3C(=O)NCc3ccc(-c4scnc4C)cc3)C(C)(C)C)c21
[1]
  Activity: inactive
[2]
  Activity: inactive

## CCn1c(-c2nonc2N)nc2c(C#CC(C)(C)O)ncc(OCCCNCCCC(=O)NCCOCCOCCOCCNc3cccc4c3C(=O)N(C3CCC(=O)NC3=O)C4=O)c21 (stereo unspecified)
[4]
  Activity: Active
[5]
  Activity: Active

## CCn1c(-c2nonc2N)nc2c(C#CC(C)(C)O)ncc(OCCCNCCCC(=O)NCCOCCOCCOCCOCCOCCC(=O)N[C@H](C(=O)N3C[C@H](O)C[C@H]3C(=O)NCc3ccc(-c4scnc4C)cc3)C(C)(C)C)c21
[1]
  Activity: inactive
[2]
  Activity: inactive

## Cc1ncsc1-c1ccc(CNC(=O)[C@@H]2C[C@@H](O)CN2C(=O)[C@@H](NC(=O)COCCNC(=O)CCNC[C@@H](C(=O)N2CCN(c3ncnc4c3[C@H](C)C[C@H]4O)CC2)c2ccc(Cl)cc2)C(C)(C)C)cc1
[9]
  Activity: Active
[10]
  Activity: Active

## CC(C)NC[C@@H](C(=O)N1CCN(c2ncnc3c2[C@H](C)C[C@H]3O)CC1)c1ccc(Cl)cc1 [IPATASERTIB]
[11]
  GI50: 7.6 µM
[12]
  GI50: 3.7 µM

## CCn1c(-c2nonc2N)nc2c(C#CC(C)(C)O)ncc(OCCCNCCCC(=O)NCCOCC(=O)N[C@H](C(=O)N3C[C@H](O)C[C@H]3C(=O)NCc3ccc(-c4scnc4C)cc3)C(C)(C)C)c21
[1]
  Activity: inactive
[2]
  Activity: inactive

## CCn1c(-c2nonc2N)nc2c(C#CC(C)(C)O)ncc(OCCCNCCCC(=O)NCCOCCOCCOCC(=O)N[C@H](C(=O)N3C[C@H](O)C[C@H]3C(=O)NCc3ccc(-c4scnc4C)cc3)C(C)(C)C)c21
[1]
  Activity: inactive
[2]
  Activity: inactive

## Cc1ncsc1-c1ccc([C@H](C)NC(=O)[C@H]2C[C@H](O)CN2C(=O)[C@@H](NC(=O)CCCCCCCCCCC(=O)NCCNC[C@@H](C(=O)N2CCN(c3ncnc4c3[C@H](C)C[C@H]4O)CC2)c2ccc(Cl)cc2)C(C)(C)C)cc1
[8]
  GI50: 3.1 µM

## CCn1c(-c2nonc2N)nc2c(C#CC(C)(C)O)ncc(OCCCNCCCC(=O)NCCOCCOCCNc3cccc4c3C(=O)N(C3CCC(=O)NC3=O)C4=O)c21 (stereo unspecified)
[4]
  Activity: Active
[5]
  Activity: Active

## CCn1c(-c2nonc2N)nc2c(C#CC(C)(C)O)ncc(OCCCNCCCC(=O)NCCOCCOCC(=O)N[C@H](C(=O)N3C[C@H](O)C[C@H]3C(=O)NCc3ccc(-c4scnc4C)cc3)C(C)(C)C)c21
[1]
  Activity: inactive
[2]
  Activity: inactive

## C[C@@H]1C[C@@H](O)c2ncnc(N3CCN(C(=O)[C@H](CNCCC(=O)NCCCCCCCCNc4cccc5c4C(=O)N(C4CCC(=O)NC4=O)C5=O)c4ccc(Cl)cc4)CC3)c21 (stereo partly specified)
[13]
  Activity: Non-Toxic
[8]
  GI50: 0.7 µM
[11]
  GI50: 7.4 µM
[14]
  Cmax: 1400 nM
[12]
  GI50: 5.7 µM
[15]
  Activity: < 3%
[16]
  inhibition: Active

## Cc1ncsc1-c1ccc(CNC(=O)[C@@H]2C[C@@H](O)CN2C(=O)[C@@H](NC(=O)CCCCNC(=O)CCNC[C@@H](C(=O)N2CCN(c3ncnc4c3[C@H](C)C[C@H]4O)CC2)c2ccc(Cl)cc2)C(C)(C)C)cc1
[17]
  Activity: Dose-dependent effect

## CCn1c(-c2nonc2N)nc2c(C#CC(C)(C)O)ncc(OCCCNCCCC(=O)NCCCCCCCCCCC(=O)N[C@H](C(=O)N3C[C@H](O)C[C@H]3C(=O)NCc3ccc(-c4scnc4C)cc3)C(C)(C)C)c21
[18]
  Activity: Active
[1]
  Activity: Active
[19]
  Activity: inactive
[2]
  Activity: Active

## Cc1ncsc1-c1ccc([C@H](C)NC(=O)[C@@H]2C[C@@H](O)CN2C(=O)[C@@H](NC(=O)CCCCCCCCCCC(=O)NCCNC[C@@H](C(=O)N2CCN(c3ncnc4c3[C@H](C)C[C@H]4O)CC2)c2ccc(Cl)cc2)C(C)(C)C)cc1
[13]
  Activity: Non-Toxic
[8]
  GI50: 1.3 µM
[20]
  Cmax at 8 h: 3000 nM
[21]
  Cmax at 2 h: 3500 nM
[11]
  GI50: 9.2 µM
[12]
  GI50: 3.8 µM
[15]
  Activity: < 3%

## CCn1c(-c2nonc2N)nc2c(C#CC(C)(C)O)ncc(OCCCNCCCC(=O)NCCOCCC(=O)N[C@H](C(=O)N3C[C@H](O)C[C@H]3C(=O)NCc3ccc(-c4scnc4C)cc3)C(C)(C)C)c21
[1]
  Activity: inactive
[2]
  Activity: inactive

— ChEMBL document CHEMBL5053555, “Design, Synthesis, and Evaluation of Potent, Selective, and Bioavailable AKT Kinase Degraders” (J Med Chem, 2021)
